Assay outcomes: PubChem BioAssay, Broad Institute
In the library only some 1.9% were active in any assay of this set; here they are far more common.
HIV Env fusion: blocks HIV Env-driven cell-cell fusion; HeLa-JRFL Env/CEM21 cell fusion, luciferase; inhibition, % at 12.3 µM; actives 1.1% (n = 360,000);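 active = mean replicate inhibition score of at least 50 and every replicate individually at or above 50; inconclusive = only one of the two criteria met; inactive = mean below 50 and not all replicates reaching 50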;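 also: 0% = plate neutral controls and 100% = maraviroc near 300 nM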
PglD DTNB: inhibitors of Campylobacter jejuni PglD acetyltransferase | purified PglD enzyme, DTNB colorimetric CoA detection | inhibition, % at 12.5 µM | actives 0.098% (n = 360,000); in the data active = inhibition above about 16%, passing the limit was not always enough; inconclusive = no clear call, values can overlap the other calls
Glyco luc inh: N-linked glycosylation inhibition; D54 ERlucT glycosylation luciferase reporter, 24 h; percent of 100 nM tunicamycin response; reporter increase, % at 12.5 µM; actives 0.23% (n = 360,000); AID 588692;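 active = mean luciferase reporter signal, scaled so untreated is 0 and the glycosylation-blocking control 100, at or above a set limit in every replicate; inconclusive = mean reaches the limit but not every replicate does; inactive = mean below the limit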;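 also: luciferase carries N-glycosylation sites so blocking glycosylation raises the light; 0% = median of neutral control wells and 100% = median of 100 nM tunicamycin wells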
SR-BI uptake up: activators of SR-BI mediated HDL lipid uptake. AID 504775. actives 0.096% (n = 320,000). activation, % at 12.5 µM. CHO ldlA[mSR-BI] cells, DiI-HDL uptake fluorescence, 3 h; 100 = double the neutral-control signal;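 active = mean replicate activation of at least 60% and every replicate at or above 60%; inconclusive = mean or all-replicate condition met, but not both; inactive = mean below 60% and not all replicates reaching 60%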;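 also: 0% = median plate neutral-control signal and 100% = twice that signal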
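system = CHO ldlA[mSR-BI] cells, LDL receptor-null, SR-BI overexpressing | medium = Ham's F12 with 0.5% BSA, HEPES 25 mM, pH 7.4 | probe or stimulus = DiI-HDL 10 µg/mL | compound dosing = single-point compound dose | incubation = compound exposure 3 h, 37 °C | technique = DiI fluorescence, bottom read | read-out = cell-associated DiI fluorescence as measure of HDL uptake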
Rtt109 Vps75: C. albicans Rtt109 histone acetyltransferase inhibition; Q5AAJ8; actives 0.16% (n = 330,000); purified Rtt109/Vps75, ThioGlo CoA-SH fluorescence, 4 h; inhibition, % at 34.9 µM;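 active = inhibition of at least 50% in every replicate; inconclusive = best replicate reaches 50% inhibition but some replicates fall short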
SR-BI DiI inh: blocks mouse SR-BI lipid uptake from DiI-HDL; actives 0.96% (n = 320,000); inhibition, % at 12.5 µM; ldlA[mSR-BI] CHO cells, DiI-HDL uptake fluorescence, 3 h; Q61009;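 active = mean replicate inhibition of at least 70% and a set share of replicates each scoring 70 or more; inconclusive = meets just one of the two criteria; inactive = fails both criteria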;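 also: 0% = median of neutral control wells and 100% = median of positive control wells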
Target sequence (Q61009 whole entry, looked up): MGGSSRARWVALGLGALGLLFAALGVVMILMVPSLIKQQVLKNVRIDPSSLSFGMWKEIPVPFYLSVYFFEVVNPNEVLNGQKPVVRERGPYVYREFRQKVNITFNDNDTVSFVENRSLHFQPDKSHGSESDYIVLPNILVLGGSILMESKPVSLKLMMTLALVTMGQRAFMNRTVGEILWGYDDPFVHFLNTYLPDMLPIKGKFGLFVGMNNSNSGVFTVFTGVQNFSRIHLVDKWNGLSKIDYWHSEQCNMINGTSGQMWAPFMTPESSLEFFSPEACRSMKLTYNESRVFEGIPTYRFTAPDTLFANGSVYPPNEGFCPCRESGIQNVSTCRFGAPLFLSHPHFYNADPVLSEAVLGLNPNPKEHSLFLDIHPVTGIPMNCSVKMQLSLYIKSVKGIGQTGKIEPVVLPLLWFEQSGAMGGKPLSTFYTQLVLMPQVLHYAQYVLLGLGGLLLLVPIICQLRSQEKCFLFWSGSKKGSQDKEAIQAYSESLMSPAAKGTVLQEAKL
An asterisk follows results filed as active; u = inconclusive; x = no result shown; [ ] = remark or other dose.

SMILES	HIV Env fusion	PglD DTNB	Glyco luc inh	SR-BI uptake up	Rtt109 Vps75	SR-BI DiI inh
CO[C@@H]1CN(C)C(=O)c2cc(NS(=O)(=O)c3cn(C)cn3)ccc2OC[C@@H](C)N(C)C[C@@H]1C	-7[16.7 µM]	1	x	x	x	x
COc1ccccc1OCCn1cc(C(=O)c2ccco2)c2ccccc21	-5	5	-2	-46	19	46
COc1ccc(NC(=O)Nc2ccc3c(c2)C(=O)N([C@H](C)CO)C[C@H](C)[C@H](CN(C)Cc2ccccc2)OCCCC[C@@H](C)O3)cc1	1[16.7 µM]	0	x	x	x	x
COc1ccccc1N=c1scc(-c2ccc3c(c2)NC(=O)CO3)n1CC1CCCO1 (centres undefined)	x	3	-5	15	14	-15
COc1ccc(Nc2nc(-c3ccncc3)nc3ccccc23)cc1	30	-6	-9	-80	-5	80*
Cc1cccn2c(=O)c3cc(C(=O)NC4CCCC4)c(=N)n(CCc4ccccc4)c3nc12	-12	0	30*	-20	-1	20
O=[N+]([O-])c1cc(-c2n(-c3ccccn3)c3ccccc3[n+]2-c2ccccn2)ccc1Cl	64*	-2	0	-7	-1	7
CC(C)c1ccc(-c2nc(N3CCCCCC3)nc3n[nH]c(N)c23)cc1	-29	8	-3	-90	0	90*
Cc1ccc(S(=O)(=O)Nc2ccc3c(c2)nc(CCN2CCN(c4ccccn4)CC2)n3C)cc1	6	0	-7	-34	15	34
CCOc1ccccc1NC(=O)c1cc(Cl)ccc1NC(=O)c1ccco1	-75	x	0	-81	-5	81*
C[C@H]1CN([C@@H](C)CO)C(=O)c2cccc(NC(=O)Nc3ccc(C(F)(F)F)cc3)c2O[C@@H]1CN(C)C(=O)Nc1cccc2ccccc12	14[16.7 µM]	-1	x	x	x	x
NC(=S)N/N=C1\CCOc2ccc(Cl)cc21	23	x	6	-73	-3	73*
Cc1cc(C(=O)N/N=C/c2cc(N=Nc3ccccc3)ccc2O)n[nH]1	x	x	-9	-115	3	115*
C[C@@H]1CN([C@H](C)CO)C(=O)c2cc(NC(=O)Nc3ccc(C(F)(F)F)cc3)ccc2O[C@@H](C)CCCCO[C@H]1CN(C)C(=O)c1ccccc1	56*[16.7 µM]	-1	x	x	x	x
CC(C)(C)OC(=O)NCCCC[C@H](NC(=O)c1[nH]cnc1C(=O)N[C@@H](Cc1ccccc1)C(=O)OC(C)(C)C)C(=O)OC(C)(C)C	47	-5	-6	64*	-3	-64
O=C1[C@H]2[C@@H](c3ccc(F)cc3)N3C(=O)N(c4cccc(Cl)c4)C(=O)[C@@]3(Cc3ccc(Cl)cc3)[C@H]2C(=O)N1C1CCCCC1	99*	0	2	37	2	-37
Cc1cccc(C(=O)Nc2cccc(C(=O)N/N=C/c3ccc4c(c3)OCO4)c2)c1	-10	0	7	-55	x	55
CSCCNC(=O)Nc1c(-c2c(Cl)cccc2Cl)noc1C	7	x	2	142*	-6	-142
C[C@@H]1CCCCO[C@@H](CN(C)Cc2ccc3c(c2)OCO3)[C@@H](C)CN([C@H](C)CO)C(=O)c2cc(NC(=O)c3ccncc3)ccc2O1	-16[16.7 µM]	0	x	x	x	x
CC(C)NC(=O)Nc1ccc2c(c1)C(=O)N([C@@H](C)CO)C[C@@H](C)[C@@H](CN(C)C(=O)CCC(F)(F)F)OCCCC[C@@H](C)O2	86*[16.7 µM]	-5	x	x	x	x
Cc1ccc(S(=O)(=O)N(C)C[C@H]2OCCCC[C@@H](C)Oc3ccc(NS(=O)(=O)c4cn(C)cn4)cc3C(=O)N([C@@H](C)CO)C[C@H]2C)cc1	-32[16.7 µM]	-1	x	x	x	x
O=C(O)CCC1(CCC(=O)O)CCCC(CCC(=O)O)(CCC(=O)O)C1=O	-5	2	1	61*	0	-61
O=[N+]([O-])c1cc(S(=O)(=O)Nc2ccc(Cl)cc2)ccc1N/N=C/c1ccncc1	-49	2	-12	-72	3	72*
Cc1sc2ncnc(N3CCC(C(=O)NNC(=O)COc4ccc(Br)cc4)CC3)c2c1C	6	-1	-5	-81	6	81*
C[C@@H]1CCCCO[C@H](CN(C)Cc2ccccc2)[C@@H](C)CN([C@H](C)CO)C(=O)c2cc(NC(=O)Nc3ccc(F)cc3)ccc2O1	-1[16.7 µM]	-1	x	x	x	x
CC(C)NC(=O)Nc1ccc2c(c1)C(=O)N([C@H](C)CO)C[C@@H](C)[C@H](CN(C)C(=O)CCC(F)(F)F)OCCCC[C@@H](C)O2	10[16.7 µM]	-2	x	x	x	x
CSc1ccccc1NC(=O)CN(Cc1ccccc1)S(C)(=O)=O	13	-5	0	-75	0	75*
CC(=O)Nc1ccc(S(=O)(=O)N2CCC(C(=O)c3ccc(F)cc3)CC2)cc1	-8	4	-4	6	2	-6
COc1ccc(CNC(=O)c2ccc(CNc3c(NC4CCCCC4)c(=O)c3=O)cc2)cc1	26	-1	1	7	3	-7
